Measured values published in ChEMBL document CHEMBL4368898, “Tridecaptin-inspired antimicrobial peptides with activity against multidrug-resistant Gram-negative bacteria” (Medchemcomm, 2019).
In brackets after ≈: the same amount, converted by molar mass. Where a SMILES comes first, the peptide text is derived from it. [ ]: non-standard residue; d: D form. The star is where a group is joined. d(aIle) = CC[C@H](C)[C@@H](N)C(=O)O; dOrn = NCCC[C@@H](N)C(=O)O; dDab = NCC[C@@H](N)C(=O)O; Octanoyl = CCCCCCCC(=O)*; Orn = NCCC[C@H](N)C(=O)O; Dab = NCC[C@H](N)C(=O)O

How the values were obtained:
Assay type in all cases: functional
Klebsiella pneumoniae [1] = assay: Antimicrobial activity against carbapenemase-producing Klebsiella pneumoniae IMP 177 assessed as inhibition of bacterial growth incubated for 18 hrs by CLSI based serial broth dilution method; details: IMP 177, 18 h
Outline: (§1)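 MIC by microbroth dilution, run in duplicate, reported in μg mL−1 to three significant figures. The Gram-negative panel includes environmental isolates from sewage-contaminated water in Lebanon and clinical isolates from patients. Strains are classed by carbapenemase production.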

Klebsiella pneumoniae [2] = assay: Antimicrobial activity against carbapenemase-producing Klebsiella pneumoniae IMP 485 assessed as inhibition of bacterial growth incubated for 18 hrs by CLSI based serial broth dilution method; details: IMP 485, 18 h; outline: as §1
Acinetobacter baumannii [3] = assay: Antimicrobial activity against carbapenemase-producing Acinetobacter baumannii ACM 29 assessed as inhibition of bacterial growth incubated for 18 hrs by CLSI based serial broth dilution method; details: ACM 29, 18 h; outline: as §1
Acinetobacter baumannii [4] = assay: Antimicrobial activity against carbapenemase-non-producing Acinetobacter baumannii assessed as inhibition of bacterial growth incubated for 18 hrs by CLSI based serial broth dilution method; outline: as §1
Klebsiella pneumoniae [5] = assay: Antimicrobial activity against carbapenemase-producing Klebsiella pneumoniae IMP 216 assessed as inhibition of bacterial growth incubated for 18 hrs by CLSI based serial broth dilution method; details: IMP 216, 18 h; outline: as §1
Enterobacter cloacae = assay: Antimicrobial activity against carbapenemase-producing Enterobacter cloacae […] assessed as inhibition of bacterial growth incubated for 18 hrs by CLSI based serial broth dilution method; outline: as §1
Klebsiella pneumoniae [6] = assay: Antimicrobial activity against carbapenemase-non-producing Klebsiella pneumoniae assessed as inhibition of bacterial growth incubated for 18 hrs by CLSI based serial broth dilution method; outline: as §1
Acinetobacter baumannii [7] = assay: Antimicrobial activity against carbapenemase-producing Acinetobacter baumannii ACM 11 assessed as inhibition of bacterial growth incubated for 18 hrs by CLSI based serial broth dilution method; details: ACM 11, 18 h; outline: as §1
Klebsiella pneumoniae [8] = assay: Antimicrobial activity against carbapenemase-producing Klebsiella pneumoniae IMP 170 assessed as inhibition of bacterial growth incubated for 18 hrs by CLSI based serial broth dilution method; details: IMP 170, 18 h; outline: as §1
Pseudomonas oleovorans = assay: Antimicrobial activity against carbapenemase-non-producing Pseudomonas pseudoalcaligenes assessed as inhibition of bacterial growth incubated for 18 hrs by CLSI based serial broth dilution method; details: Ectopseudomonas oleovorans; outline: as §1
Klebsiella pneumoniae [9] = assay: Antimicrobial activity against carbapenemase-producing Klebsiella pneumoniae IMP 204 assessed as inhibition of bacterial growth incubated for 18 hrs by CLSI based serial broth dilution method; details: IMP 204, 18 h; outline: as §1

Row | SMILES | MIC (Klebsiella pneumoniae [1]) | MIC (Klebsiella pneumoniae [2]) | MIC (Acinetobacter baumannii [3]) | MIC (Acinetobacter baumannii [4]) | MIC (Klebsiella pneumoniae [5]) | MIC (Enterobacter cloacae) | MIC (Klebsiella pneumoniae [6]) | MIC (Acinetobacter baumannii [7]) | MIC (Klebsiella pneumoniae [8]) | MIC (Pseudomonas oleovorans) | MIC (Klebsiella pneumoniae [9])
1 | CCCCCCCC(=O)N[C@@H](C(=O)N[C@H](CCCCN)C(=O)NCC(=O)N[C@H](CO)C(=O)N[C@H](Cc1c[nH]c2ccccc12)C(=O)N[C@@H](CO)C(=O)N[C@@H](CCCCN)C(=O)N[C@H](CCCCN)C(=O)N[C@@H](Cc1ccccc1)C(=O)N[C@@H](CCC(=O)O)C(=O)N[C@H](C(=O)N[C@@H](C(=O)N[C@@H](C)C(=O)O)C(C)C)C(C)C)C(C)C (HELM PEPTIDE1{[CCCCCCCC(=O)[*:2]].[dV].[dK].G.[dS].[dW].S.K.[dK].F.E.V.[dV].A}$$$$V2.0) | > 100 µg/mL | > 100 µg/mL | > 100 µg/mL | > 100 µg/mL | > 100 µg/mL | > 100 µg/mL | > 100 µg/mL | > 100 µg/mL | > 100 µg/mL | > 100 µg/mL | > 100 µg/mL
2 | CCCCCCCC(=O)N[C@@H](C(=O)N[C@H](CCN)C(=O)NCC(=O)N[C@H](CO)C(=O)N[C@H](Cc1c[nH]c2ccccc12)C(=O)N[C@@H](CO)C(=O)N[C@@H](CCN)C(=O)N[C@H](CCN)C(=O)N[C@@H](Cc1ccccc1)C(=O)N[C@@H](CCC(=O)O)C(=O)N[C@H](C(=O)N[C@@H](C(=O)N[C@@H](C)C(=O)O)[C@@H](C)CC)C(C)C)C(C)C | 6.25 µg/mL (≈ 4.11 µM) | 6.25 µg/mL (≈ 4.11 µM) | 25 µg/mL (≈ 16.4 µM) | 12.5 µg/mL (≈ 8.22 µM) | 6.25 µg/mL (≈ 4.11 µM) | 3.13 µg/mL (≈ 2.06 µM) | 6.25 µg/mL (≈ 4.11 µM) | 25 µg/mL (≈ 16.4 µM) | 6.25 µg/mL (≈ 4.11 µM) | 50 µg/mL (≈ 32.9 µM) | 12.5 µg/mL (≈ 8.22 µM)
3 | CCCCCCCC(=O)N[C@@H](C(=O)N[C@H](CCN)C(=O)NCC(=O)N[C@H](CO)C(=O)N[C@H](Cc1c[nH]c2ccccc12)C(=O)N[C@@H](CO)C(=O)N[C@@H](CCN)C(=O)N[C@H](CCN)C(=O)N[C@@H](Cc1ccccc1)C(=O)N[C@@H](CCC(=O)O)C(=O)N[C@H](C(=O)N[C@@H](C(=O)N[C@@H](C)C(=O)O)C(C)C)C(C)C)C(C)C (Octanoyl-[dV][dDab]G[dS][dW]S[Dab][dDab]FEV[dV]A-OH) | 25 µg/mL (≈ 16.6 µM) | 12.5 µg/mL (≈ 8.3 µM) | 50 µg/mL (≈ 33.2 µM) | 25 µg/mL (≈ 16.6 µM) | 12.5 µg/mL (≈ 8.3 µM) | 6.25 µg/mL (≈ 4.15 µM) | 12.5 µg/mL (≈ 8.3 µM) | 100 µg/mL (≈ 66.4 µM) | 12.5 µg/mL (≈ 8.3 µM) | 50 µg/mL (≈ 33.2 µM) | 12.5 µg/mL (≈ 8.3 µM)
4 | CCCCCCCC(=O)N[C@@H](C(=O)N[C@H](CCCCN)C(=O)NCC(=O)N[C@H](CO)C(=O)N[C@H](Cc1c[nH]c2ccccc12)C(=O)N[C@@H](CO)C(=O)N[C@@H](CCCCN)C(=O)N[C@H](CCCCN)C(=O)N[C@@H](Cc1ccccc1)C(=O)N[C@@H](CCC(=O)O)C(=O)N[C@H](C(=O)N[C@@H](C(=O)N[C@@H](C)C(=O)O)[C@@H](C)CC)C(C)C)C(C)C (HELM PEPTIDE1{[CCCCCCCC(=O)[*:2]].[dV].[dK].G.[dS].[dW].S.K.[dK].F.E.V.[CC[C@H](C)[C@@H](N[*:1])C(=O)[*:2]].A}$$$$V2.0) | 25 µg/mL (≈ 15.6 µM) | 25 µg/mL (≈ 15.6 µM) | 25 µg/mL (≈ 15.6 µM) | 6.25 µg/mL (≈ 3.89 µM) | 25 µg/mL (≈ 15.6 µM) | 25 µg/mL (≈ 15.6 µM) | 50 µg/mL (≈ 31.2 µM) | 25 µg/mL (≈ 15.6 µM) | 50 µg/mL (≈ 31.2 µM) | 100 µg/mL (≈ 62.3 µM) | 50 µg/mL (≈ 31.2 µM)
5 | CCCCCCCC(=O)N[C@@H](C(=O)N[C@H](CCCN)C(=O)NCC(=O)N[C@H](CO)C(=O)N[C@H](Cc1c[nH]c2ccccc12)C(=O)N[C@@H](CO)C(=O)N[C@@H](CCCN)C(=O)N[C@H](CCN)C(=O)N[C@@H](Cc1ccccc1)C(=O)N[C@@H](CCC(=O)O)C(=O)N[C@H](C(=O)N[C@@H](C(=O)N[C@@H](C)C(=O)O)[C@@H](C)CC)C(C)C)C(C)C (Octanoyl-[dV][dOrn]G[dS][dW]S[Orn][dDab]FEV[d(aIle)]A-OH) | 25 µg/mL (≈ 16.1 µM) | 25 µg/mL (≈ 16.1 µM) | 50 µg/mL (≈ 32.3 µM) | 100 µg/mL (≈ 64.6 µM) | 25 µg/mL (≈ 16.1 µM) | 25 µg/mL (≈ 16.1 µM) | 100 µg/mL (≈ 64.6 µM) | 50 µg/mL (≈ 32.3 µM) | 25 µg/mL (≈ 16.1 µM) | 12.5 µg/mL (≈ 8.07 µM) | 25 µg/mL (≈ 16.1 µM)
6 | CCCCCCCC(=O)N[C@@H](C(=O)N[C@H](CCCN)C(=O)NCC(=O)N[C@H](CO)C(=O)N[C@H](Cc1c[nH]c2ccccc12)C(=O)N[C@@H](CO)C(=O)N[C@@H](CCCN)C(=O)N[C@H](CCCN)C(=O)N[C@@H](Cc1ccccc1)C(=O)N[C@@H](CCC(=O)O)C(=O)N[C@H](C(=O)N[C@@H](C(=O)N[C@@H](C)C(=O)O)C(C)C)C(C)C)C(C)C (Octanoyl-[dV][dOrn]G[dS][dW]S[Orn][dOrn]FEV[dV]A-OH) | 12.5 µg/mL (≈ 8.07 µM) | 12.5 µg/mL (≈ 8.07 µM) | 50 µg/mL (≈ 32.3 µM) | 25 µg/mL (≈ 16.1 µM) | 12.5 µg/mL (≈ 8.07 µM) | 12.5 µg/mL (≈ 8.07 µM) | 50 µg/mL (≈ 32.3 µM) | 25 µg/mL (≈ 16.1 µM) | 25 µg/mL (≈ 16.1 µM) | 6.25 µg/mL (≈ 4.04 µM) | 12.5 µg/mL (≈ 8.07 µM)
7 | CCCCCCCC(=O)N[C@@H](C(=O)N[C@H](CCCN)C(=O)NCC(=O)N[C@H](CO)C(=O)N[C@H](Cc1c[nH]c2ccccc12)C(=O)N[C@@H](CO)C(=O)N[C@@H](CCCN)C(=O)N[C@H](CCCN)C(=O)N[C@@H](Cc1ccccc1)C(=O)N[C@@H](CCC(=O)O)C(=O)N[C@H](C(=O)N[C@@H](C(=O)N[C@@H](C)C(=O)O)[C@@H](C)CC)C(C)C)C(C)C (Octanoyl-[dV][dOrn]G[dS][dW]S[Orn][dOrn]FEV[d(aIle)]A-OH) | 25 µg/mL (≈ 16 µM) | 25 µg/mL (≈ 16 µM) | 50 µg/mL (≈ 32 µM) | 12.5 µg/mL (≈ 8 µM) | 6.25 µg/mL (≈ 4 µM) | 6.25 µg/mL (≈ 4 µM) | 12.5 µg/mL (≈ 8 µM) | 50 µg/mL (≈ 32 µM) | 25 µg/mL (≈ 16 µM) | 50 µg/mL (≈ 32 µM) | 25 µg/mL (≈ 16 µM)
8 | CCCCCCCC(=O)N[C@@H](C(=O)N[C@H](CCCCN)C(=O)NCC(=O)N[C@H](CO)C(=O)N[C@H](Cc1c[nH]c2ccccc12)C(=O)N[C@@H](CO)C(=O)N[C@@H](CCCCN)C(=O)N[C@H](CCN)C(=O)N[C@@H](Cc1ccccc1)C(=O)N[C@@H](CCC(=O)O)C(=O)N[C@H](C(=O)N[C@@H](C(=O)N[C@@H](C)C(=O)O)[C@@H](C)CC)C(C)C)C(C)C (Octanoyl-[dV][dK]G[dS][dW]SK[dDab]FEV[d(aIle)]A-OH) | 25 µg/mL (≈ 15.9 µM) | 25 µg/mL (≈ 15.9 µM) | 50 µg/mL (≈ 31.7 µM) | 50 µg/mL (≈ 31.7 µM) | 25 µg/mL (≈ 15.9 µM) | 25 µg/mL (≈ 15.9 µM) | 50 µg/mL (≈ 31.7 µM) | 25 µg/mL (≈ 15.9 µM) | 25 µg/mL (≈ 15.9 µM) | 25 µg/mL (≈ 15.9 µM) | 25 µg/mL (≈ 15.9 µM)
